Experimental data from ChEMBL document CHEMBL4610103, “Oleanane Triterpenoids from the Leaves of Gymnema inodorum and Their Insulin Mimetic Activities” (J Nat Prod, 2020).
Active and inactive are the calls of the source.

Columns and labels:
Assay type in all cases: functional, cell-based
3T3-L1 [1] = test: Induction of glucose uptake in mouse 3T3L1 cells assessed as increase in 2-NBDG uptake at 20 uM after 1 hr by fluorescence method
How it was run: (§1)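 Differentiated 3T3-L1 adipocytes switched to glucose-free medium containing 100 nM insulin, test compounds (20 μM single dose, or 5, 10 and 20 μM) and 50 μM 2-NBDG. Cells washed twice with PBS and lysed in 1% Triton X-100/0.1 M K3PO4 in PBS. Fluorescence read at ex 450/em 535 nm. Means ± SD of three independent experiments, each in triplicate. DMSO vehicle control; insulin positive control.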

3T3-L1 [2] = test: Induction of glucose uptake in mouse 3T3L1 cells assessed as increase in 2-NBDG uptake after 1 hr by fluorescence method; how it was run: as §1
3T3-L1 [3] = test: Induction of glucose uptake in mouse 3T3L1 cells assessed as increase in 2-NBDG uptake at 20 uM after 1 hr by fluorescence microscopy
How it was run: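 Differentiated 3T3-L1 adipocytes treated with 20 μM compound in the presence of 2-NBDG. Green fluorescence inside cells was imaged by fluorescence microscopy to follow 2-NBDG transport. Signals expressed as means ± SD (n = 3). DMSO negative control; insulin positive control.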

Measured: Activity

CC1(C)CC[C@]2(C)[C@@H](O)C[C@]3(C)C(=CC[C@@H]4[C@@]5(C)CC[C@H](O[C@@H]6O[C@H](C(=O)O)[C@@H](O)[C@H](O)[C@H]6O[C@@H]6O[C@H](CO)[C@@H](O)[C@H](O)[C@H]6O)C(C)(C)[C@@H]5CC[C@]43C)[C@@H]2C1
active: 3T3-L1 [1] | 3T3-L1 [2] Dose-dependent effect | 3T3-L1 [3]

CC1(C)C[C@H](OC(=O)c2ccccc2)[C@]2(CO)[C@@H](O)C[C@]3(C)C(=CC[C@@H]4[C@@]5(C)CC[C@H](O[C@@H]6O[C@H](C(=O)O)[C@@H](O)[C@H](O)[C@H]6O)[C@@](C)(CO)[C@@H]5CC[C@]43C)[C@@H]2C1
active: 3T3-L1 [1] | 3T3-L1 [2] Dose-dependent effect | 3T3-L1 [3]

CNc1ccccc1C(=O)O[C@H]1CC(C)(C)C[C@H]2C3=CC[C@@H]4[C@@]5(C)CC[C@H](O[C@@H]6O[C@H](C(=O)O)[C@@H](O)[C@H](O)[C@H]6O)[C@@](C)(CO)[C@@H]5CC[C@@]4(C)[C@]3(C)C[C@H](O)[C@@]12CO
active: 3T3-L1 [1] | 3T3-L1 [2] Dose-dependent effect | 3T3-L1 [3]
